PMI act: activators of human PMI, primary screen, biochemical, fluorescence intensity, near-Km mannose 6-phosphate; purified human PMI, coupled resazurin fluorescence, 20 min; active compounds read high; 1 = vehicle control, 0 substrate-free wells; activation factor at 20 µM; 190,000 compounds, 0.005% hits; AID 1214, 2008; Mannose-6-phosphate isomerase (Homo sapiens), P34949;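 active = activation factor of 2 or more at 20 µM, relative to plate controls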
Target sequence (P34949 whole entry, looked up): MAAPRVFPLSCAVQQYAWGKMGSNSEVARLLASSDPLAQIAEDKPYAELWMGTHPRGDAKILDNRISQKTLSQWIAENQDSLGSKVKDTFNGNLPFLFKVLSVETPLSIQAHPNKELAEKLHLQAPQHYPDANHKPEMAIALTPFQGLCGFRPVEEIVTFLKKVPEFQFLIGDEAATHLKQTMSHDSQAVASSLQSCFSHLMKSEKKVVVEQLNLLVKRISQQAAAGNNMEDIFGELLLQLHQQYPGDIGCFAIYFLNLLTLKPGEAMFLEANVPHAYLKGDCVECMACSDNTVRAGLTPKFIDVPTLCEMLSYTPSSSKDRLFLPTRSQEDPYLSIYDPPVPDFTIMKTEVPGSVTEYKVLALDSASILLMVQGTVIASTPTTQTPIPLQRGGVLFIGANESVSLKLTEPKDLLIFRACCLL
PMI act satM6P: human PMI activators, high substrate, primary screen, biochemical, fluorescence intensity, near-saturating mannose 6-phosphate; Mannose-6-phosphate isomerase (Homo sapiens), P34949; coupled PMI enzyme assay, resazurin fluorescence, 20 min; active compounds read high; 1 = untreated enzyme, 0 = substrate-free blank; activation factor at 20 µM; 190,000 compounds, 0.34% hits; AID 1216, 2008;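 active = activation factor of 2 or more at 20 µM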
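test system = human PMI in coupled enzyme assay | medium = HEPES-buffered pH 7.4 with magnesium and detergent | also added = 1.0 mM mannose-6-phosphate substrate with 0.22 mM NADP+ | compound = 20 µM single dose | times = 20 min incubation at room temperature | measured by = resorufin fluorescence (Ex 544/Em 590 nm) from resazurin via diaphorase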
Diaphorase act: compounds boosting diaphorase resazurin reduction – biochemical, uHTS, resorufin fluorescence, counter-screen for diaphorase-coupled primary assays, primary screen; 190,000 compounds, 0.005% hits; Diaphorase/resazurin coupled assay, 16 min; active compounds read high; 1 = vehicle wells, 0 = NADH-free wells; AID 1229, 2008; activation factor at 20 µM;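 active = diaphorase activity raised at least twofold by the compound at 20 µM; inactive = activation factor below 2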
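Material: purified diaphorase enzyme from Clostridium kluyveri / Medium: HEPES pH 7.4 buffer with MgCl2 and Tween 20 / Schedule: enzyme reaction of 16 min at room temperature / Measured by: resorufin fluorescence, excitation 544 nm, emission 590 nm / Evaluation: rise in resorufin formation, marking diaphorase activation or chemical reduction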
Lmaj promast: Leishmania major promastigote growth inhibition, primary screen. 200,000 compounds, 9% hits. inhibition, % at 10 µM. AID 1063, 2008. Leishmania major promastigotes, resazurin fluorescence viability; in the data active = inhibition above about 50%;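 also: promastigotes grown with compound for 44 hours at 28 °C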
WT yeast gro inh: growth inhibition of WT strain, primary screen, mitochondrial fusion inhibitor project, WT and mutant strains, chemical genetic. mitochondrial fusion phenotypic screen. inhibition, % at 10 µM. 190,000 compounds, 2.1% hits; in the data active = inhibition above about 58%; tested in S. cerevisiae
Numbers stand for hits; . = inactive; / = no result shown. An excerpt weighted towards active compounds, which were near 10% of everything screened.

SMILES	PMI act	PMI act satM6P	Diaphorase act	Lmaj promast	WT yeast gro inh
CCCc1nnc(NC(=O)CSc2nc3ccccc3[nH]2)s1	.	.	.	.	.
COc1ccc(-c2csc(N(CC3CCCO3)C(=O)c3cccs3)n2)cc1 (stereo not given)	.	.	.	82	.
O=S(Cc1ccc(Br)cc1)Cc1nnc(SCc2c(Cl)cccc2Cl)n1-c1ccccc1 (stereo not given)	.	.	.	96	.
CC(=O)Nc1ccccc1N(CC(O)Cn1c2ccccc2c2ccccc21)S(=O)(=O)c1ccc(C)cc1 (stereo not given)	.	.	.	63.8	.
Cc1cc(C)n(-c2ccc(C(=O)Nc3ccc(S(=O)(=O)N(C)C)cc3)cc2)n1	.	.	.	.	.
COc1ccc(-c2cc(C(F)(F)F)n3ncc(C(=O)N4CCCCC4c4cccnc4)c3n2)cc1 (stereo not given)	.	.	.	98	.
CC(=O)c1cnc2ncnn2c1C	.	.	.	.	.
COc1ccc(C(CC(=O)c2ccc(C)cc2)Nc2ccc([N+](=O)[O-])cc2)cc1 (stereo not given)	.	.	.	96.4	.
c1ccc2c(c1)OCCOCCOCCOCCOc1ccccc1OCCOCCOCCO2	.	.	.	99.2	.
N#Cc1c(NCCN)nc(NCc2ccccc2)c2c1CCN(Cc1ccccc1)C2	.	.	.	97	/
O=C(CN(C(=O)CCC(=O)Nc1nccs1)c1ccc(F)c(Cl)c1)NCc1ccco1	.	.	.	89.6	.
C/C(Cc1ccccc1)=N\NC(=O)CNC(=O)c1ccccc1Br	.	.	.	62	.
COc1ccc(OC)c(C(=O)CSc2nnc(Cc3cccs3)n2CCc2ccccc2)c1	.	.	.	96.9	.
CCOC(=O)CN1C(=O)C(Sc2n[nH]c(-c3ccccc3)n2)CCc2ccccc21 (stereo not given)	.	.	.	.	.
CCOc1cc(CNCCN2CCOCC2)ccc1OCc1ccccc1Cl	.	.	.	98.2	.
O=C(CSc1ccccc1)N(c1ccc(Br)cc1)c1nccs1	.	.	.	67	.
O=C(CSc1oc(-c2cccs2)nc1S(=O)(=O)c1ccccc1)NC1CCCCC1	.	.	.	98	.
CC1=C(C(=O)Nc2ccccc2)C(c2ccc(Cl)cc2)n2c(s/c(=C/c3cccc(OCC(=O)O)c3)c2=O)=N1 (stereo not given)	.	.	.	.	.
C=CCn1c(SCc2csc(-c3ccc(C)cc3)n2)nnc1-c1ccccc1OC	.	.	.	99.6	81.4
Cc1ccccc1N=C1NC(=O)/C(=C/c2cccn2-c2cccc(C(=O)O)c2)S1	.	.	.	.	.
CC(=O)Nc1ccc(/C(C)=N/NC(=O)c2ccccc2Cl)cc1	.	.	.	.	.
N#CC(c1ccccc1)c1ccc2c(C(F)(F)F)cc(C(F)(F)F)nc2n1 (stereo not given)	.	.	.	.	73.9
Cc1ccc(NC(=O)CCn2c(=O)oc3ccccc32)cc1	.	.	.	.	.
CN(Cc1ccc(F)cc1)C(=O)c1ccc2c(c1)NC(=O)CS2	.	.	.	.	.
Cc1cc(C)c2c(N)c(C(=O)c3ccc(Cl)cc3)sc2n1	.	.	.	71	.
SMILES	PMI act	PMI act satM6P	Diaphorase act	Lmaj promast	WT yeast gro inh
Cc1ccc2nc(-c3cccnc3)c(Nc3ccccc3C)n2c1	.	.	.	.	.
CCN(CC)CCCN(C(=O)c1ccco1)c1nc(-c2ccc(C)cc2)cs1	.	.	.	72	.
O=C1CSC(c2ccccc2Br)N1c1ccc(Cl)cn1 (stereo not given)	.	.	.	.	67.2
CCOc1cc(CNCCc2ccc(S(N)(=O)=O)cc2)ccc1OCC(=O)NC(C)(C)C	.	.	.	.	.
COc1cc(SC)ccc1C(=O)NCCOc1ccc(Cl)cc1	.	.	.	.	62
CCC(=O)Nc1ccc(C(=O)N/N=C/c2cc(Br)c(OC)cc2OC)cc1	.	.	.	.	.
Nc1nonc1C(=O)NCCNCc1cc(Br)ccc1OCc1ccccc1F	.	.	.	66	.
CN(N)c1ccc2c(C(F)(F)F)cc(C(F)(F)F)nc2n1	.	.	.	.	.
CC1C/C(=N/O)C(C)CN1 (stereo not given)	.	.	.	.	.

Screens from PubChem BioAssay.
